Results on 46 compounds are retold here after ChEMBL document CHEMBL1781902, “Anticancer properties of an important drug lead podophyllotoxin can be efficiently mimicked by diverse heterocyclic scaffolds accessible via one-step synthesis” (2011).

For one assay, the system named is MCF7. The experiment in a line: Antiproliferative activity against human MCF7 cells after 48 hrs by MTT assay. The assay is classed as functional. The conditions noted are these: MCF7, 48 h. The gist of the method:
(§1)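 Cells were seeded at 2 × 10^4 cells/mL, allowed to adhere 24 h, then exposed 48 h to a concentration series, with DMSO as control. MTT was added for 2 h at 37 °C, formazan dissolved in DMSO and OD read at 490 nm. GI50 is the concentration giving 50% viability loss versus DMSO; 8 replicates, at least two independent experiments, ± SD.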
For orientation: Formazan colour is commonly taken as a measure of viable cells.

Another assay has as its system HeLa. The experiment in a line: Antiproliferative activity against human HeLa cells after 48 hrs by MTT assay. It is filed as functional. The method, boiled down:
as §1

The GI50 is the concentration at which growth is held to half of that of the control. Read a high GI50 as lower sensitivity of the cells. Take `O=C1OCC2=C1[C@H](c1cc(Br)cc(Br)c1)c1ccc3ccccc3c1N2`: the GI50 in the assay on MCF7 and in the assay on HeLa was 9 nM throughout.

Consider `O=C1OCC2=C1[C@@H](c1cc(Br)cc(Br)c1)c1ccc3ccccc3c1N2`, for which the 50% growth inhibitory concentration (GI50) came out at 14000 nM in the assay on MCF7 and 19000 nM with HeLa.

Consider `COc1cc(C2C3=C(COC3=O)Nc3[nH]ncc32)cc(OC)c1OC` (racemic), for which the figures for the GI50 in the assay on MCF7 and in the assay on HeLa were 250 nM and 3000 nM, respectively.

Take `COc1cc(C2C3=C(COC3=O)Nc3[nH]ncc32)cc(Br)c1OC` (racemic): the values for the concentration for 50% growth inhibition (GI50) in the assay with MCF7 and in the assay with HeLa were 250 nM and 750 nM, respectively.

With `O=C1OCC2=C1C(c1cccc(Br)c1)c1cn[nH]c1N2` (racemic), the 50% growth inhibitory concentration (GI50) in the assay with MCF7 was 100 nM; in the assay with HeLa, 75 nM.

On to `Cc1n[nH]c2c1C(c1cncc(Br)c1)C1=C(COC1=O)N2` (racemic), for which the 50% growth inhibitory concentration (GI50) in the assay on MCF7 was 800 nM; in the assay with HeLa, 3000 nM.

Consider `O=C1OCC2=C1C(c1cncc(Br)c1)c1cn[nH]c1N2` (racemic), for which the concentration for 50% growth inhibition (GI50) in the assay with MCF7 turned out to be 15 nM; in the assay with HeLa it was 75 nM.

As for `Cc1n[nH]c2c1C(c1cc(Br)cc(Br)c1)C1=C(COC1=O)N2` (racemic), the 50% growth inhibitory concentration (GI50) with MCF7 and with HeLa was 75 nM in each case.

Turning to `COc1cc(Br)cc(C2C3=C(COC3=O)Nc3[nH]nc(C)c32)c1O` (racemic), the results for the concentration for 50% growth inhibition (GI50) in the assay with MCF7 and with HeLa were 100 nM and 35 nM, respectively.

Consider `COc1cc(Br)cc(C2C3=C(COC3=O)Nc3[nH]ncc32)c1O` (racemic), for which the figures for the GI50 with MCF7 and with HeLa were 30 nM and 25 nM, respectively.

Take `Cc1n[nH]c2c1C(c1cc(Br)ccc1O)C1=C(COC1=O)N2` (racemic): the figures for the GI50 in the assay with MCF7 and with HeLa were 250 nM and 300 nM, respectively.

For the compound `O=C1OCC2=C1C(c1cc(Br)ccc1O)c1cn[nH]c1N2` (racemic), the 50% growth inhibitory concentration (GI50) with MCF7 came to 25 nM; with HeLa, 50 nM.

With `COc1cccc(C2C3=C(COC3=O)Nc3[nH]ncc32)c1O` (racemic), the GI50 was determined as 500 nM in the assay on MCF7 and 2000 nM in the assay with HeLa.

Turning to `O=C1OCC2=C1C(c1cc(Br)cs1)c1cn[nH]c1N2` (racemic), the concentration for 50% growth inhibition (GI50) with MCF7 came out at 740 nM; with HeLa, 1150 nM.

Regarding `COc1cc(C2C3=C(COC3=O)Nc3c2ccc2ccccc32)cc(OC)c1OC` (racemic), the GI50 with MCF7 and with HeLa was 3 nM in each case.

For `O=C1OCC2=C1C(c1cc(Br)cc(Br)c1)c1ccc3ccccc3c1N2` (racemic), the figures for the GI50 with MCF7 and in the assay with HeLa were 14 nM and 16 nM, respectively.

With `COc1cc(C2C3=C(COC3=O)Nc3c2ccc2ccccc32)cc(Br)c1OC` (racemic), the GI50 in the assay on MCF7 and in the assay with HeLa was 3 nM each time.

With `O=C1OCC2=C1C(c1cc(Br)cc(Br)c1O)c1ccc3ccccc3c1N2` (racemic), the GI50 was found to be 21 nM with MCF7 and 18 nM in the assay on HeLa.

For the compound `COc1cc(Br)cc(C2C3=C(COC3=O)Nc3c2ccc2ccccc32)c1O` (racemic), the GI50 in the assay on MCF7 and in the assay on HeLa was 3 nM throughout.

As to `O=C1OCC2=C1C(c1cc(Br)ccc1O)c1ccc3ccccc3c1N2` (racemic), the GI50 in the assay with MCF7 and in the assay with HeLa was 3 nM in each case.

For `O=C1OCC2=C1C(c1cncc(Br)c1)c1ccc3ccccc3c1N2` (racemic), the concentration for 50% growth inhibition (GI50) with MCF7 amounted to 13 nM; with HeLa, 7 nM.

For the compound `O=C1OCC2=C1C(c1cc(Br)cs1)c1ccc3ccccc3c1N2` (racemic), the GI50 in the assay on MCF7 and with HeLa was 3 nM each time.

With `COc1cc(C2C3=C(COC3=O)Nc3c2ccc2ccc(O)cc32)cc(OC)c1OC` (racemic), the figures for the concentration for 50% growth inhibition (GI50) in the assay with MCF7 and in the assay on HeLa were 3 nM and 2 nM, respectively.

As to `O=C1OCC2=C1C(c1cc(Br)cc(Br)c1)c1ccc3ccc(O)cc3c1N2` (racemic), the concentration for 50% growth inhibition (GI50) came to 3 nM in the assay with MCF7 and 6 nM with HeLa.

For the compound `COc1cc(C2C3=C(COC3=O)Nc3c2ccc2ccc(O)cc32)cc(Br)c1OC` (racemic), the GI50 came out at 3 nM with MCF7 and 2 nM in the assay with HeLa.

`O=C1OCC2=C1C(c1cc(Br)cc(Br)c1O)c1ccc3ccc(O)cc3c1N2` (racemic): the GI50 with MCF7 came to 3 nM; in the assay on HeLa, 7 nM.

Consider `COc1cc(Br)cc(C2C3=C(COC3=O)Nc3c2ccc2ccc(O)cc32)c1O` (racemic), for which the GI50 in the assay on MCF7 is 3 nM; with HeLa it was 6 nM.

Turning to `O=C1OCC2=C1C(c1cc(Br)ccc1O)c1ccc3ccc(O)cc3c1N2` (racemic), the 50% growth inhibitory concentration (GI50) in the assay on MCF7 and in the assay with HeLa was 3 nM each time.

`O=C1OCC2=C1C(c1cncc(Br)c1)c1ccc3ccc(O)cc3c1N2` (racemic): the GI50 in the assay with MCF7 and with HeLa was 3 nM throughout.

As for `O=C1OCC2=C1C(c1cc(Br)cs1)c1ccc3ccc(O)cc3c1N2` (racemic), the concentration for 50% growth inhibition (GI50) in the assay with MCF7 and with HeLa was 3 nM throughout.

For the compound `COc1cc(C2C3=C(COC3=O)Nc3c2ccc2c(O)cccc32)cc(OC)c1OC` (racemic), the GI50 with MCF7 and in the assay on HeLa was 3 nM throughout.

For `O=C1OCC2=C1C(c1cc(Br)cc(Br)c1)c1ccc3c(O)cccc3c1N2` (racemic), the concentration for 50% growth inhibition (GI50) with MCF7 was found to be 23 nM; with HeLa it was 21 nM.

As to `Nc1cc2c(c3ccccc13)NC1=C(C(=O)OC1)C2c1cc(Br)cc(Br)c1` (racemic), the concentration for 50% growth inhibition (GI50) with MCF7 was determined as 16 nM; with HeLa, 21 nM.

In the case of `COc1cc(C2C3=C(COC3=O)Nc3ccc4ccccc4c32)cc(OC)c1OC` (racemic), the figures for the GI50 with MCF7 and in the assay with HeLa were 121 nM and 540 nM, respectively.

Consider `O=C1OCC2=C1C(c1cc(Br)cc(Br)c1)c1c(ccc3ccccc13)N2` (racemic), for which the GI50 worked out at 201 nM in the assay on MCF7 and 420 nM in the assay on HeLa.

Turning to `COc1cc(C2C3=C(COC3=O)Nc3cc4c(cc32)CCCC4)cc(OC)c1OC` (racemic), the 50% growth inhibitory concentration (GI50) with MCF7 came out at 19 nM; with HeLa, 18 nM.

For `O=C1OCC2=C1C(c1cc(Br)cc(Br)c1)c1cc3c(cc1N2)CCCC3` (racemic), the results for the GI50 in the assay with MCF7 and with HeLa were 70 nM and 100 nM, respectively.

Consider `COc1cc(C2C3=C(COC3=O)Nc3c2ccc2[nH]ccc32)cc(OC)c1OC` (racemic), for which the GI50 in the assay with MCF7 came to 22 nM; in the assay with HeLa it was 19 nM.

As to `O=C1OCC2=C1C(c1cc(Br)cc(Br)c1)c1ccc3[nH]ccc3c1N2` (racemic), the concentration for 50% growth inhibition (GI50) was 21 nM with MCF7 and 114 nM in the assay on HeLa.

In the case of `COc1cc(C2C3=C(COC3=O)Nc3[nH][nH]c(=O)c32)cc(OC)c1OC` (racemic), the concentration for 50% growth inhibition (GI50) in the assay with MCF7 and in the assay on HeLa was over 10000 nM throughout.

Take `O=C1OCC2=C1C(c1cc(Br)cc(Br)c1)c1c([nH][nH]c1=O)N2` (racemic): the GI50 with MCF7 and in the assay with HeLa was over 10000 nM in each case.

Take `COc1cc(C2C3=C(COC3=O)Nc3nc(SC)nc(N)c32)cc(OC)c1OC` (racemic): the figures for the concentration for 50% growth inhibition (GI50) in the assay with MCF7 and in the assay with HeLa were 170 nM and 125 nM, respectively.

As for `CSc1nc(N)c2c(n1)NC1=C(C(=O)OC1)C2c1cc(Br)cc(Br)c1` (racemic), the GI50 in the assay on MCF7 stood at 1020 nM; with HeLa it was 561 nM.

In the case of `COc1cc(C2C3=C(COC3=O)Nc3[nH]nc(C)c32)cc(OC)c1OC` (racemic), the GI50 with MCF7 and with HeLa was 5000 nM each time.

`COc1cc(C2C3=C(COC3=O)Nc3[nH]nc(C)c32)cc(Br)c1OC` (racemic): the values for the concentration for 50% growth inhibition (GI50) in the assay with MCF7 and in the assay on HeLa were 1000 nM and 750 nM, respectively.

Consider `Cc1n[nH]c2c1C(c1cccc(Br)c1)C1=C(COC1=O)N2` (racemic), for which the results for the GI50 in the assay on MCF7 and with HeLa were 4000 nM and 3000 nM, respectively.
